From ChEMBL document CHEMBL2434855, “Aggrecanase-2 inhibitors based on the acylthiosemicarbazide zinc-binding group” (Eur J Med Chem, 2013)

Columns and labels:
Collagenase 3 = Collagenase 3 (Homo sapiens, UniProt P45452); test: Inhibition of human MMP-13 after 10 mins
[1] = target: T1, A disintegrin and metalloproteinase with thrombospondin motifs 4 (Homo sapiens, UniProt O75173); test: Inhibition of human recombinant ADAMTS-4 using QTVTWPDMELPLPRNITEGEARGSVIL-TVKPIFEVSPSPL(biotinyl)K as substrate incubated for 10 mins prior to substrate addition measured after 3 hrs by spectrophotometry
T1 sequence (O75173 whole entry): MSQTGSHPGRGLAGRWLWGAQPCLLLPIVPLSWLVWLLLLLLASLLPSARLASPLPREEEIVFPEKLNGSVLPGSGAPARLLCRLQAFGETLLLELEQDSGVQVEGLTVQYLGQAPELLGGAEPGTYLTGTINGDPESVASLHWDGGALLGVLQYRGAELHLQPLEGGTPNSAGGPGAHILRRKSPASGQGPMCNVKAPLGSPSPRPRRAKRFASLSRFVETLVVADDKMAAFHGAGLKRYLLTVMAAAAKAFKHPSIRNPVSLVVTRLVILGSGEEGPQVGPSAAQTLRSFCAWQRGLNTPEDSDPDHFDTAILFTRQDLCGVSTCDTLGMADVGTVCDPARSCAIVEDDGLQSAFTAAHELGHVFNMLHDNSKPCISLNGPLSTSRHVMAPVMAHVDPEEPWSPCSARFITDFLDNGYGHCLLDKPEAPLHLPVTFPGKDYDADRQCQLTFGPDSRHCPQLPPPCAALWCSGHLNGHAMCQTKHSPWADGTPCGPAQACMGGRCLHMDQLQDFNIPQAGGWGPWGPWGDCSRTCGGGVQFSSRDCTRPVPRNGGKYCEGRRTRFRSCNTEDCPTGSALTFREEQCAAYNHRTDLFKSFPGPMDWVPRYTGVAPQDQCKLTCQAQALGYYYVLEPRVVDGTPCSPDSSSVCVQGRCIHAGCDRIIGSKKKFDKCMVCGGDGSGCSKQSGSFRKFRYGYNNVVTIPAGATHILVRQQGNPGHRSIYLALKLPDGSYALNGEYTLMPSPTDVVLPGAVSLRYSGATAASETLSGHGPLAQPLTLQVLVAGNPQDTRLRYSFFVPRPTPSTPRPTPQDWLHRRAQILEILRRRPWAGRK
Procedure, shortened: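 It was then added to streptavidin wells coated with the biotinylated 41-mer aggrecan peptide and reacted for 3 h at 37 °C. Cleavage product was detected by BC-3 anti-ARGxx ELISA with HRP and TMB, read at 450 nm.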

[2] = target: T2, A disintegrin and metalloproteinase with thrombospondin motifs 5 (Homo sapiens, UniProt Q9UNA0); test: Inhibition of human recombinant ADAMTS-5 using QTVTWPDMELPLPRNITEGEARGSVIL-TVKPIFEVSPSPL(biotinyl)K as substrate incubated 10 mins prior to substrate addition measured after 3 hrs by spectrophotometry
T2 sequence (Q9UNA0 whole entry): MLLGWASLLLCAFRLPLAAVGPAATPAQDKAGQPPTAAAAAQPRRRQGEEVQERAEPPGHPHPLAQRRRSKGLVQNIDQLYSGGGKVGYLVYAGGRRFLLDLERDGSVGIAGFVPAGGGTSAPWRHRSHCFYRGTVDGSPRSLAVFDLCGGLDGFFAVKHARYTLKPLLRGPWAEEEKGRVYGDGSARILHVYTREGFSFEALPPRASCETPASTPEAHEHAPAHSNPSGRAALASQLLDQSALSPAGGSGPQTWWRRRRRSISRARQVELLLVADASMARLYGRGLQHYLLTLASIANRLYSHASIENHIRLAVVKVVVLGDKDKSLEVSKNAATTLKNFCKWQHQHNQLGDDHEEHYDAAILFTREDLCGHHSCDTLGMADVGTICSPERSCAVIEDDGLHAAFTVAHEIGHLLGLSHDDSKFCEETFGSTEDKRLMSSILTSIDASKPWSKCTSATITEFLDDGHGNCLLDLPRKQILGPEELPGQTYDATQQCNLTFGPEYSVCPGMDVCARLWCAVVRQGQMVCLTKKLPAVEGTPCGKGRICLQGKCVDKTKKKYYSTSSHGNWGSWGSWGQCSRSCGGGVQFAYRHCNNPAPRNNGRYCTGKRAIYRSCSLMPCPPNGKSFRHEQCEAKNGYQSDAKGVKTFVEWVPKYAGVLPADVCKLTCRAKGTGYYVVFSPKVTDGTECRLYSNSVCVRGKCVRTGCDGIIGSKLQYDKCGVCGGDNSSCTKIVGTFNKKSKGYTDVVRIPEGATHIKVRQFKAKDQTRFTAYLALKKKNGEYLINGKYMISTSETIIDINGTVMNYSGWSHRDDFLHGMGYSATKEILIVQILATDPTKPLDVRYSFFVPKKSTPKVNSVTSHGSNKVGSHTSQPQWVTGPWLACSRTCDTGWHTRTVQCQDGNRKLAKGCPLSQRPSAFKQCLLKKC

IC50 (Collagenase 3): > 100000 nM
Structure (SMILES): O=C(COc1ccc(Cl)cc1)NNC(=S)NCCCCC1CCCCC1
IC50 [1]: 630 nM | IC50 [2]: 170 nM
